The source made the active and inactive calls. The calls are words filed in the database; no cut-off is given here.
Experiments:
[1] = target: T1, Nucleotide-binding oligomerization domain-containing protein 1 (Homo sapiens) (UniProt Q9Y239); test: Antagonist activity at NOD1 in HEK-Blue hNOD1 cells assessed as inhibition of C12-iE-DAP-induced NFkappaB activation-mediated SEAP release at 5 uM preincubated for 3 hrs followed by C12-iE-DAP addition and measured after 20 hrs by spectrophotometric method relative to control; format: cell-based; settings: filed as antagonist, time 23.0 hrs
T1 sequence (whole entry): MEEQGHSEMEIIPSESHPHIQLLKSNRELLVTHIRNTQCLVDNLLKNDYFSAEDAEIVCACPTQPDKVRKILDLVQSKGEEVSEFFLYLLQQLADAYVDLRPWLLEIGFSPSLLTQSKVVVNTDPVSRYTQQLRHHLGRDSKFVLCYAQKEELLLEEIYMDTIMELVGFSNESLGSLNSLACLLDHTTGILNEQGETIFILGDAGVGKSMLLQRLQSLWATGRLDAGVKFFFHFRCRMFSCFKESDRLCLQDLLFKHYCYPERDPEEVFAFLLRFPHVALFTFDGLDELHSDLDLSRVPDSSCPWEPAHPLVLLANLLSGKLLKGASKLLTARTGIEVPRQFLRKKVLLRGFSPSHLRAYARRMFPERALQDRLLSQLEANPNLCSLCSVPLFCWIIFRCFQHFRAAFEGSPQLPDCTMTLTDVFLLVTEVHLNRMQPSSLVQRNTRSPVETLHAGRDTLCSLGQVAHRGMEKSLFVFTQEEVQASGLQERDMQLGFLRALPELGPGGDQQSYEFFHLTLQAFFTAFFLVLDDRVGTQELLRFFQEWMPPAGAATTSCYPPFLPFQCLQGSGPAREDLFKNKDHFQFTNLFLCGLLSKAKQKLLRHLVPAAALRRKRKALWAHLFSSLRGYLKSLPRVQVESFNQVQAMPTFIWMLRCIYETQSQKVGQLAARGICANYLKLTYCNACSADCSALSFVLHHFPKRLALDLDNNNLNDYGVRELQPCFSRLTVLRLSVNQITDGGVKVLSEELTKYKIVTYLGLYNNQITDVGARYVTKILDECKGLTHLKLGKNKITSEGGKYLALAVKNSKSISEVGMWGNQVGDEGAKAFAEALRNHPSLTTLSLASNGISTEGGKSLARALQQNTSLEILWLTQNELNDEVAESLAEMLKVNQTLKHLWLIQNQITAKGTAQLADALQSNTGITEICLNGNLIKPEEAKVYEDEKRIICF

[2] = Half life in mouse liver microsomes at 1.25 uM preincubated for 5 mins followed by NADPH generating system addition and measured for 120 mins by LC-MS/MS analysis; format: ADME, Microsome
Procedure, shortened: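 Mouse liver microsomes (1.25 mg/mL protein) in 100 mM phosphate pH 7.4 with 1.25 µM compound, preincubated 5 min at 37 °C. Reaction started with NADPH-generating system (1 mM NADP, 10 mM MgCl2, 10 mM G6P, 0.5 U/mL G6PDH). Sampled at 0–120 min, quenched with MeOH/ACN 1:1, analysed by LC-MS/MS.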

[3] = target: T1, Nucleotide-binding oligomerization domain-containing protein 1 (Homo sapiens); test: Antagonist activity at NOD1 in human THP-1 cells assessed as inhibition of C12-iE-DAP-induced increase in IKKalpha/beta phosphorylation at 1 to 10 uM preincubated for 1 hr followed by C12-iE-DAP addition and measured after 30 mins by Western blot analysis; format: cell-based; settings: filed as antagonist, dose 1-10 µM, time 1.5 hrs
Procedure, shortened: (§1)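 Serum-starved THP-1 cells pretreated with compound (1.0 or 10 µM) or without for 1 h. Then C12-iE-DAP 500 ng/mL (NOD1) or MDP (NOD2) for 30 min. Lysed in cold whole-cell buffer. Western blot for IκBα and for total and phospho RIP2, IKKα/β, p65, JNK, p38 and ERK1/2. β-actin as loading control.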

[4] = target: T1, Nucleotide-binding oligomerization domain-containing protein 1 (Homo sapiens); test: Antagonist activity at NOD1 in human THP-1 cells assessed as inhibition of C12-iE-DAP-induced increase in p38 phosphorylation at 1 to 10 uM preincubated for 1 hr followed by C12-iE-DAP addition and measured after 30 mins by Western blot analysis; format: cell-based; settings: filed as antagonist, dose 1-10 µM, time 1.5 hrs; procedure, shortened: as §1
[5] = target: T2, Nucleotide-binding oligomerization domain-containing protein 2 (Homo sapiens, UniProt Q9HC29); test: Antagonist activity at NOD2 in human THP-1 cells assessed as inhibition of MDP-induced increase in RIP2 phosphorylation preincubated for 1 hr followed by MDP addition and measured after 30 mins by Western blot analysis; format: cell-based; settings: filed as antagonist, dose 1-10 µM, time 1.5 hrs; procedure, shortened: as §1
[6] = target: T2, Nucleotide-binding oligomerization domain-containing protein 2; test: Antagonist activity at NOD2 in human THP-1 cells assessed as inhibition of MDP-induced increase in JNK phosphorylation preincubated for 1 hr followed by MDP addition and measured after 30 mins by Western blot analysis; format: cell-based; settings: filed as antagonist, dose 1-10 µM, time 1.5 hrs; procedure, shortened: as §1
[7] = target: T1, Nucleotide-binding oligomerization domain-containing protein 1 (Homo sapiens); test: Antagonist activity at NOD1 in human THP-1 cells assessed as inhibition of C12-iE-DAP-induced TNFalpha mRNA expression preincubated for 1 hr followed by C12-iE-DAP addition and measured after 90 mins by qRT-PCR analysis; format: cell-based; settings: filed as antagonist, dose 1-10 µM, time 150.0 min
Procedure, shortened: (§2)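 THP-1 cells in RPMI-1640 with 10% FBS, treated with compound (1.0 or 10 µM) or vehicle for 1 h. Then stimulated 90 min with C12-iE-DAP 500 ng/mL (NOD1) or MDP (NOD2). IL-6, TNF-α and IL-8 mRNA measured by qRT-PCR. Mean ± SD, n = 6, two-tailed t-test.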

[8] = target: T2, Nucleotide-binding oligomerization domain-containing protein 2; test: Antagonist activity at NOD2 in human THP-1 cells assessed as inhibition of MDP-induced IL6 mRNA expression preincubated for 1 hr followed by MDP addition and measured after 90 mins by qRT-PCR analysis; format: cell-based; settings: filed as antagonist, dose 1-10 µM, time 150.0 min; procedure, shortened: as §2
[9] = target: T2, Nucleotide-binding oligomerization domain-containing protein 2; test: Antagonist activity at NOD2 in human THP-1 cells assessed as inhibition of MDP-induced TNFalpha mRNA expression preincubated for 1 hr followed by MDP addition and measured after 90 mins by qRT-PCR analysis; format: cell-based; settings: filed as antagonist, dose 1-10 µM, time 150.0 min; procedure, shortened: as §2
[10] = target: T2, Nucleotide-binding oligomerization domain-containing protein 2; test: Antagonist activity at NOD2 in human THP-1 cells assessed as inhibition of MDP-induced IL8 mRNA expression preincubated for 1 hr followed by MDP addition and measured after 90 mins by qRT-PCR analysis; format: cell-based; settings: filed as antagonist, dose 1-10 µM, time 150.0 min; procedure, shortened: as §2

T2 sequence (Q9HC29 whole entry, the tested form may be a part): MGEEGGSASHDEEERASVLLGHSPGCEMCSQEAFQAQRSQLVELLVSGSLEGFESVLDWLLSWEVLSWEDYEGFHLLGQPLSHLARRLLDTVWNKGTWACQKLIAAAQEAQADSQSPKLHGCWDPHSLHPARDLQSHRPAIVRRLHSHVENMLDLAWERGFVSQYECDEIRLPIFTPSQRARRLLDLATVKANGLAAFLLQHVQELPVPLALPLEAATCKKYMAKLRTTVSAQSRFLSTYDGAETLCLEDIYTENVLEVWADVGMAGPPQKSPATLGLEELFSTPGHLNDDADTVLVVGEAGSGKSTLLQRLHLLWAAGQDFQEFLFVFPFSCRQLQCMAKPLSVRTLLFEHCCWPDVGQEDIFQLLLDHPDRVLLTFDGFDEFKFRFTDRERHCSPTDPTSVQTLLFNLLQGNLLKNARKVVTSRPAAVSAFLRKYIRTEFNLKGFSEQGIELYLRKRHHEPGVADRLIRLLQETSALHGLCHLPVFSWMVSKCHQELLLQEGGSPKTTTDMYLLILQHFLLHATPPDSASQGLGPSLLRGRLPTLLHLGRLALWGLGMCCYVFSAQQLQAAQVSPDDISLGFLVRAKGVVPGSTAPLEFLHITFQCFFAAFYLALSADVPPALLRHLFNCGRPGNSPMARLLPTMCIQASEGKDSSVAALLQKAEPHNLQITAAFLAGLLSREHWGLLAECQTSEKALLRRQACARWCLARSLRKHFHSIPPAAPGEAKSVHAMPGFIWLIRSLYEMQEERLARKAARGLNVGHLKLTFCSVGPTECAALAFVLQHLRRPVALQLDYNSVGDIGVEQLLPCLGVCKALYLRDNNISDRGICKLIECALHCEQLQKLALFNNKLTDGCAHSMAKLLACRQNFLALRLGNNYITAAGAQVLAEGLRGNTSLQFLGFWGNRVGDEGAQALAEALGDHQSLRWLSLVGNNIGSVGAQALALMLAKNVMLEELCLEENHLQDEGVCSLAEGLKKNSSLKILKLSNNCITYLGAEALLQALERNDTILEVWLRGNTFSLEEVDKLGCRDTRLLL

SMILES: O=C(NCCCOc1ccc(C(F)(F)F)cc1)c1cc2ncn(CC(=O)N3CCCC(F)(F)C3)c(=O)c2cc1-c1cccc(Cl)c1
- inhibition [1]: 91.4%
- half-life at 1.25 µM [2]: 1.13 h
- inhibition [3]: Active
- inhibition [4]: Active
- inhibition [5]: Dose-dependent effect
- inhibition [6]: Dose-dependent effect
- inhibition [7]: Dose-dependent effect
- inhibition [8]: Dose-dependent effect
- inhibition [9]: Dose-dependent effect
- inhibition [10]: Dose-dependent effect
